Consider nine compounds from ChEMBL document CHEMBL2407086, “Semisynthesis, cytotoxic activity, and oral availability of new lipophilic 9-substituted camptothecin derivatives” (ACS Med Chem Lett, 2013).

For data set [1], the system named is HeLa. Briefly: Cytotoxicity against human HeLa cells after 72 hrs by MTT assay. In kind it is functional, cell-based. A digest of the protocol:
(§1)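 Cell growth measured by MTT read-out after 72 h continuous drug exposure. IC50 values derived from at least three independent experiments.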

The test system of data set [2] is MCF7. The experiment in a line: Cytotoxicity against human MCF7 cells after 72 hrs by MTT assay. It is filed as functional, cell-based. The conditions noted are these: MCF7, 72 h. The essentials:
as §1

Data set [3] deals with MDA-MB-231. Briefly: Cytotoxicity against human MDA-MB-231 cells after 72 hrs by MTT assay. It is filed as functional, cell-based. The conditions noted are these: MDA-MB-231, 72 h. A digest of the protocol: as §1
Data set [4] has as its system A549. Briefly: Cytotoxicity against human A549 cells after 72 hrs by MTT assay. It is filed as functional, cell-based. Conditions: A549, 72 h. A digest of the protocol:
as §1

Data set [5] has as its system K562. Briefly: Cytotoxicity against human K562 cells after 72 hrs by MTT assay. It is filed as functional, cell-based. The conditions noted are these: K562, 72 h. The essentials: as §1
Data set [6] concerns A2780. Briefly: Cytotoxicity against human A2780 cells after 72 hrs by MTT assay. In kind it is functional, cell-based. The conditions noted are these: A2780, 72 h. A digest of the protocol: as §1
Data set [7] relates to MOLT-4. Briefly: Cytotoxicity against human MOLT4 cells after 72 hrs by MTT assay. It is filed as functional, cell-based. Conditions: MOLT-4, 72 h. A digest of the protocol:
as §1

The test system of data set [8] is PC-3. Briefly: Cytotoxicity against human PC3 cells after 72 hrs by MTT assay. It is filed as functional, cell-based. The conditions noted are these: PC-3, 72 h. A digest of the protocol: as §1
Data set [9] is described as follows: Effective permeability of the compound in human Caco2 cells at 50 uM after 15 to 90 mins. In kind it is ADME, cell-based. Conditions: Caco-2, read-out: Peff. A digest of the protocol:
(§2)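 Caco-2 monolayers dosed at 50 μM. Transport measured in both directions, apical to basal (Pab) and basal to apical (Pba), in separate runs with and without the metabolic inhibitor sodium azide. Permeability coefficients were calculated with sink or non-sink equations. Values are means of three independent experiments.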

Data set [10] in a line: Effective permeability of the compound in human Caco2 cells at 50 uM after 15 to 90 mins in presence of sodium azide. In kind it is ADME, cell-based. Conditions: Caco-2, with sodium azide (concentration not stated), read-out: Peff. The essentials: as §2
For data set [11], the system named is K562. The experiment in a line: Ratio of topotecan IC50 to compound IC50 for human K562 cells. In kind it is functional.

In data set [1], `CC[C@@]1(O)C(=O)OCc2c1cc1n(c2=O)Cc2cc3c(CN4C(=O)c5ccccc5C4=O)c(O)ccc3nc2-1` registered an IC50 of 1270 nM.
`CC[C@@]1(O)C(=O)OCc2c1cc1n(c2=O)Cc2cc3c(CN4C(=O)C5=C(CCCC5)C4=O)c(O)ccc3nc2-1`: the IC50 is 159 nM in data set [2]; > 500 nM in [3]; 346 nM in data set [4]; > 500 nM in data set [5]; 41 nM in data set [6]; 15 nM in data set [7]. Besides, the values for the IC50 in [1] and in data set [8] were 214 nM and 103 nM, respectively.
On to `CC[C@@]1(O)C(=O)OCc2c1cc1n(c2=O)Cc2cc3c(CN4C(=O)C=CC4=O)c(O)ccc3nc2-1`, for which the IC50 in [1] is > 5000 nM.
On to `CC[C@@]1(O)C(=O)OCc2c1cc1n(c2=O)Cc2cc3c(CN4CCCC4=O)c(O)ccc3nc2-1`, for which the Papp at 50 µM in [9] came to 0.48 ×10⁻⁶ cm/s; in data set [10] it was 1.33 ×10⁻⁶ cm/s. Further, the IC50 in [1] was > 5000 nM.
Turning to `CC[C@@]1(O)C(=O)OCc2c1cc1n(c2=O)Cc2cc3c(CNC(C)=O)c(O)ccc3nc2-1`, the Papp at 50 µM came out at 1.17 ×10⁻⁶ cm/s in data set [9] and 1.52 ×10⁻⁶ cm/s in data set [10]. Moreover, the IC50 in [1] was > 5000 nM.
Take `CC[C@@]1(O)C(=O)OCc2c1cc1n(c2=O)Cc2cc3c(CN4C(=O)C5=C(CCCC5)C4=O)c(OC)ccc3nc2-1`: the IC50 worked out at 78 nM in data set [2]; 500 nM in data set [3]; 226 nM in [4]; 109 nM in data set [5]; 28 nM in data set [6]; 14 nM in data set [7]. In addition, the IC50 in data set [1] was 173 nM; in data set [8], 51 nM. Besides, the values for the Papp at 50 µM in [9] and in data set [10] were 4.91 ×10⁻⁶ cm/s and 2.58 ×10⁻⁶ cm/s, respectively. The “Ratio IC50” value in data set [11] was 5.
For the compound `CC[C@@]1(O)C(=O)OCc2c1cc1n(c2=O)Cc2cc3ccccc3nc2-1` [CAMPTOTHECIN], the IC50 was 26 nM in [2]; 162 nM in data set [3]; 99 nM in data set [4]; 31 nM in data set [5]; 13 nM in data set [6]; 0.04 nM in data set [7]. The IC50 in data set [1] came out at 24 nM; in data set [8], 78 nM. Also, the Papp at 50 µM was 7.88 ×10⁻⁶ cm/s in data set [9] and 1 ×10⁻⁶ cm/s in data set [10].
With `CC[C@@]1(O)C(=O)OCc2c1cc1n(c2=O)Cc2cc3cc(O)ccc3nc2-1` [HYDROXYCAMPTOTHECIN], the Papp at 50 µM in [9] came out at 7.88 ×10⁻⁶ cm/s; in data set [10], 1.01 ×10⁻⁶ cm/s.
Take `CC[C@@]1(O)C(=O)OCc2c1cc1n(c2=O)Cc2cc3c(CN(C)C)c(O)ccc3nc2-1` [TOPOTECAN]: the IC50 in [2] was 63 nM; in [3] it was > 500 nM; in data set [4], 354 nM; in data set [5], 500 nM; in [6], 33 nM; in [7], 19 nM. The compound further yielded an IC50 in [8] of 62 nM. Further, the results for the Papp at 50 µM in data set [9] and in data set [10] were 1.77 ×10⁻⁶ cm/s and 2.88 ×10⁻⁶ cm/s, respectively.
